Bioassay records deposited in PubChem by several laboratories.
Sampled rows, rich in hits. Any-hit rate of the full collection: about 2.7%.
Phagocytosis inh = blocks phagocytosis by macrophages; J774A.1 macrophage IgG-bead phagocytosis, imaging; inhibition, % at 5 µM; hit rate 0.07% among 110,000; AID 1029;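 active = inhibition above the mean of the plate negative controls plus 5 SD, cut at about 13% in these data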;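 note: phagocytic index as fraction of beads internalized from green versus red external bead signal; plate controls were DMSO negative control for no effect and cytochalasin-D positive control for full effect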
RAM network inh = yeast RAM network inhibition; S. cerevisiae dse1pr::URA3 reporter, 5-FOA growth OD615, 2 d; analog-sensitive cbk1-as2 kinase mutant strain; inhibition, % at 50 µM; hit rate 1.8% among 190,000;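 active = inhibition above a set limit, 3 SD over mean compound inhibition, cut at about 8.4% in these data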;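 note: 0% = DMSO-only wells with no growth and 100% = 10 µM 1-NA-PP1 full growth; inhibition rescues growth on 5-FOA so higher OD means more RAM inhibition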
Yeast lifespan up = extends the lifespan of yeast | S. cerevisiae growth with nicotinamide, OD615; deaD strain in restrictive glucose medium | inhibition of the nicotinamide effect, % at 10 µM | hit rate 0.68% among 130,000 | AID 775;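 active = inhibition above a set limit, placed 3 SD over the median of all compounds, cut at about 26% in these data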;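 note: 0% = nicotinamide-treated wells and 100% = cells grown without nicotinamide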
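Assay system: engineered S. cerevisiae DeaD replicative-lifespan strain, galactose-grown log-phase cells; medium: restrictive CSMM-D dextrose medium; also added: nicotinamide, 1.5 mM, co-present with compound; schedule: 48 h compound exposure at 30 °C, humidified; detection: absorbance at 615 nm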
Yeast growth inh = chemicals that inhibit yeast BB579 growth in restrictive medium (lifespan-shortening candidates); hit rate 0.51% among 140,000; S. cerevisiae BB579 growth, OD615, 48 h; inhibition, % at 10 µM; AID 804;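 active = inhibition above a set limit, 3 SD over the mean compound inhibition, cut at about 44% in these data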
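Material: Saccharomyces cerevisiae DeaD strain BB579, replicative lifespan model yeast; buffer or medium: CSMM-D restrictive synthetic medium containing dextrose (glucose); compound: 10 µM single dose, DMSO 0.25%; timing: 48 h compound exposure at 30 °C after 4 h preincubation; signal: turbidity as optical density at 615 nm; benchmarks: positive control amphotericin B 10 µg/mL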
* = called active by the depositor.

How did CC(C)(C)N(Cc1ccccc1)C(=O)CSc1nnc(CNc2ccc(F)cc2)o1 do in these assays?
Phagocytosis inh: -1; RAM network inh: 8.6*; Yeast lifespan up: -3; Yeast growth inh: -28

Results for CCOC(=O)c1ccccc1NS(=O)(=O)c1ccc(S(=O)(=O)N2CCCC2)cc1 ?
Phagocytosis inh: -1; RAM network inh: 10*; Yeast lifespan up: 2; Yeast growth inh: -32

Results for Oc1cccc2ccc(/C=C/c3cccs3)nc12 ?
Phagocytosis inh: -1; RAM network inh: 0; Yeast lifespan up: -18; Yeast growth inh: 59*

Results for C=CCn1c(O)c(C(CC)=NCCN2CCOCC2)c(=O)[nH]c1=O ?
Phagocytosis inh: 0; RAM network inh: 1; Yeast lifespan up: 37*; Yeast growth inh: 20

Results for CCC(C)NC(=O)CC(NS(=O)(=O)c1ccc(NC(C)=O)cc1)C(C)C (configuration not stated) ?
RAM network inh: 2

What do the screens show for `CCc1sc(N(C(=O)Cc2ccccc2)c2cccc(F)c2)nc1-c1ccc(C)cc1`?
RAM network inh: 8.9*; Yeast lifespan up: -9; Yeast growth inh: -29

Results for Cc1ccc(NC(=O)CSc2nc(C)c(C)c(C)n2)c([N+](=O)[O-])c1 ?
Phagocytosis inh: -3; RAM network inh: 8.5*; Yeast lifespan up: 4; Yeast growth inh: -32

Results for O=S(=O)(Nn1cnnc1)c1ccc2ccccc2c1 ?
RAM network inh: 2

How did CC(C)N(Cc1nc(-c2ccccc2)no1)S(=O)(=O)c1ccccc1 do in these assays?
Phagocytosis inh: 0; RAM network inh: 5; Yeast lifespan up: -7; Yeast growth inh: -1

How did CCc1nnc(NS(=O)(=O)c2ccc(NC(=S)NC(=O)/C=C/c3ccccc3)cc2)s1 do in these assays?
Phagocytosis inh: -11; RAM network inh: 4; Yeast lifespan up: -1; Yeast growth inh: -1

Results for CC(C)N(Cc1nc(-c2ccc3c(c2)OCO3)no1)Cc1nccn1C ?
RAM network inh: 1

How did Cc1ccc([N+](=O)[O-])cc1NC(=O)C(Sc1ccccc1)c1ccccc1 (configuration not stated) do in these assays?
Phagocytosis inh: -7; RAM network inh: 9.1*; Yeast lifespan up: -1; Yeast growth inh: -53

What do the screens show for `CCCCCCn1nc(C(=O)Nc2nc3c(s2)CCCC3)c2ccccc2c1=O`?
Phagocytosis inh: -5; RAM network inh: 11*; Yeast lifespan up: 3; Yeast growth inh: -18

How did C/C(=N\NC(=O)CN1CCN(Cc2ccc(C)cc2)CC1)c1ccncc1 do in these assays?
Phagocytosis inh: -8; RAM network inh: 0; Yeast lifespan up: 5; Yeast growth inh: -15

Results for N#Cc1c(NC(=O)COC(=O)c2ccc(S(=O)(=O)N3CCCC3)cc2)sc2c1CCCCC2 ?
Phagocytosis inh: -4; RAM network inh: 8; Yeast lifespan up: -1; Yeast growth inh: -45

How did O=C(NC1CCSC1=O)C1CCCCC1 (configuration not stated) do in these assays?
RAM network inh: 0

What do the screens show for `Cc1ccc(N2C(=O)C3C(C2=O)N2C(c4cccs4)C4C(=O)N(c5ccc(C)cc5)C(=O)C4N2C3c2cccs2)cc1` (configuration not stated)?
RAM network inh: 8.6*; Yeast lifespan up: 1; Yeast growth inh: -11

Results for C=C(C)COc1ccc(-c2[nH]ncc2-c2ccccc2)c(O)c1 ?
RAM network inh: -1; Yeast lifespan up: -17; Yeast growth inh: 88*

How did CC1(C)CC(=O)c2sc(NS(C)(=O)=O)nc2C1 do in these assays?
Phagocytosis inh: 0; RAM network inh: 3; Yeast lifespan up: 97*; Yeast growth inh: -7

Results for O=C(NC1CCCc2ccccc21)c1ccccc1 (configuration not stated) ?
Phagocytosis inh: 4; RAM network inh: 1; Yeast lifespan up: 4; Yeast growth inh: -32

How did COc1ccc(Nc2nc(S(=O)(=O)c3ccc(C)cc3)c(Cl)s2)cc1 do in these assays?
Phagocytosis inh: -5; RAM network inh: 6; Yeast lifespan up: -1; Yeast growth inh: -10

Results for Cc1ccc(/C=C/C(=O)C2C(=O)c3ccccc3C2=O)cc1 ?
Phagocytosis inh: -4; RAM network inh: 3; Yeast lifespan up: 42*; Yeast growth inh: -20

Results for CCCCOc1ccc(-c2nnc(-c3ccncc3)o2)cc1 ?
Phagocytosis inh: -1; RAM network inh: 1; Yeast lifespan up: -30; Yeast growth inh: -5

What do the screens show for `O=C(Nc1ccc(F)cc1)c1ccccc1S(=O)(=O)c1ccccc1[N+](=O)[O-]`?
Phagocytosis inh: -5; RAM network inh: 1; Yeast lifespan up: 5; Yeast growth inh: 2

What do the screens show for `CCC1(C)Cc2nc3[nH]c(=S)n(-c4ccccc4)c(=O)c3cc2CO1` (configuration not stated)?
RAM network inh: 8.5*; Yeast lifespan up: 7; Yeast growth inh: -8

What do the screens show for `C=CCn1c(SCC(N)=O)nc2scc(-c3ccc(C)o3)c2c1=O`?
RAM network inh: 3

What do the screens show for `COC(=O)c1cc2nc(-c3ccc(C)cc3)cc(C(F)(F)F)n2n1`?
RAM network inh: 3
